MrgX1 PAM = human MrgX1 positive allosteric modulation, primary screen. AID 588675. 310,000 tested, 0.63% active. Q96LB2. MrgX1-HEK293, Fluo-4 calcium flux, FDSS; hits give high values. B-score at 10 µM;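 active means plate-corrected calcium response at least 3 library SD above typical, normal starting fluorescence, not activating the receptor alone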;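 further: compound read alongside a low EC10 to EC30 dose of BAM8-22 agonist; peak minus trough fluorescence over baseline measured at the second addition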
MrgX1 ag = human MrgX1 receptor agonism, primary screen | MrgX1-HEK293 cells, Fluo-4 calcium fluorescence, agonist mode; hits give high values | 310,000 tested, 0.44% active | Q96LB2 | B-score at 10 µM;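 active means calcium response B-score plate-corrected fluorescence ratio at least 3 library SD, with starting fluorescence B-score inside 5 SD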
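Material – MrgX1-expressing HEK293 cells · Input – 15,000 cells seeded per well · Dosing – compound as first of three additions · Times – overnight seeding, then 1 h dark dye loading · Measured by – kinetic Fluo-4 NW fluorescence of intracellular calcium · Read-out – B-scored fluorescence response ratio · Benchmarks – positive and negative control wells on each plate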
RGS4 act = RGS4 potentiation or activation; HEK293 M3R/inducible RGS4, carbachol calcium flux Fluo4; hits give low values; B-score at 10 µM; 310,000 tested, 0.92% active;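 active means B-score of the integrated calcium signal more than 4 SD below the library mean, with starting fluorescence not abnormally high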;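 further: negative B-score means reduced calcium response which marks RGS4 activation or potentiation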
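test system = HEK293 cells with stable M3R and inducible RGS4 | schedule = recording 10 s baseline at 1 Hz, 100 s post-agonist | technique = Fluo4-AM (2 µM) calcium-flux fluorescence, kinetic read | measure = Agonist-evoked peak-minus-minimum fluorescence over baseline, integrated ratio, B score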
MrgX1 antag = antagonists of human MrgX1 receptor; Q96LB2; MRGX1-HEK293 calcium flux, Fluo-4, BAM8-22 antagonism; hits give low values; B-score at 10 µM; 310,000 tested, 1.3% active; AID 588676;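 active means calcium-response B-score plate-corrected more than 3 library SD below zero, starting fluorescence within 5 deviations, no agonist response on first addition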;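 further: peak minus trough fluorescence over baseline after final BAM8-22 challenge near maximal dose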
KCC2 mod = modulates chloride dependent transport by human KCC2. Q9H2X9. 190,000 tested, 2.2% active. AID 1456. KCC2 cells, thallium flux FluoZin-2 fluorescence. B-score of Tl+ flux slope (higher = more flux/activation; lower = inhibition) at 10 µM;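 active means thallium flux slope and its plate-corrected score both differing from the plate sample mean at a set confidence after two filtering rounds, in either direction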;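 further: slope of fluorescence scaled to starting intensity during 10 to 20 s after thallium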
Target sequence (Q9H2X9 whole entry, looked up): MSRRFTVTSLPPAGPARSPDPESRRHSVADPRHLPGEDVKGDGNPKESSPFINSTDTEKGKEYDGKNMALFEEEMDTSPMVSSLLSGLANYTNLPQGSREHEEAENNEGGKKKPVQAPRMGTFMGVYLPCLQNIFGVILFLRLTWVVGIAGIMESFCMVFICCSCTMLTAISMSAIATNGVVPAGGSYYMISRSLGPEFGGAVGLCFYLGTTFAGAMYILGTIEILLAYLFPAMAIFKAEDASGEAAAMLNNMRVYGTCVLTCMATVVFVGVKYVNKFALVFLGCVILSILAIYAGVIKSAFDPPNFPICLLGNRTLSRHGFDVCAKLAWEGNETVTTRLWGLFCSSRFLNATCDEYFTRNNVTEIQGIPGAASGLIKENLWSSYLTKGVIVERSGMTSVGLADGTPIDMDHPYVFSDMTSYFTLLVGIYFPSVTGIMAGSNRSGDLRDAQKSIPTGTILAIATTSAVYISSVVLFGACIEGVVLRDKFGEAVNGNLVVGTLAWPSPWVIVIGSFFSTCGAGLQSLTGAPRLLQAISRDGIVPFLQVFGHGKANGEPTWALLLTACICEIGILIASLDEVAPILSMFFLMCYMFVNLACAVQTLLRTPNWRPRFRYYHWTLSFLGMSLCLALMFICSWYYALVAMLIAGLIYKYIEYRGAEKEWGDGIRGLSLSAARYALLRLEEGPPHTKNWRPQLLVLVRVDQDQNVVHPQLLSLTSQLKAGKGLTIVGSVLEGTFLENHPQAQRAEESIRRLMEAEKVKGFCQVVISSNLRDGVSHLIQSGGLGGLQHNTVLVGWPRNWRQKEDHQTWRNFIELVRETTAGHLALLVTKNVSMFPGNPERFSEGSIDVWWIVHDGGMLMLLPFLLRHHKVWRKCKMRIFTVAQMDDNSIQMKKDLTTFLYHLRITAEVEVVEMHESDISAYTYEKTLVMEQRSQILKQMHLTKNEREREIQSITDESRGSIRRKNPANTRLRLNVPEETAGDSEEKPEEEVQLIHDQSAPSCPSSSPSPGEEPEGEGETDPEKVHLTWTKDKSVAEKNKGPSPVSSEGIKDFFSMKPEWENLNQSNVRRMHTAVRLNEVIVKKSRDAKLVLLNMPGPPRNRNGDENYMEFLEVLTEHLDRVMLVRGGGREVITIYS
RGS4 inh = human RGS4 inhibition. HEK293 M3R/RGS4 inducible, Fluo-4 calcium flux; hits give high values; triggered by carbachol at its EC20. B-score at 10 µM. AID 463165. 310,000 tested, 0.45% active. P49798;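 active means B-score, a plate-corrected calcium signal, over three deviations above library mean, with baseline fluorescence within five deviations of library mean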;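 further: RGS4 expression induced by doxycycline in cells with stable M3 receptor; B-score is computed from the integrated fluorescence ratio over baseline after carbachol; higher B-score means a larger calcium signal and so more RGS4 inhibition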
MrgX1 ag reconf = confirmation of human MrgX1 receptor agonists; 600 tested, 78% active; activation, % at 10 µM; MrgX1-HEK293, Fluo-4 calcium fluorescence, FDSS; shares compounds with MrgX1 ag;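 active means calcium signal rise, corrected for plate position, at least 3 library SD high, with starting brightness within 5 such deviations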
HEK293 Ca flux = activity in parental HEK293 cells lacking MrgX1; shares compounds with MrgX1 antag; Fluo-4 calcium fluorescence, FDSS; fluorescence ratio F(max-min)/F0 at 10 µM; 4,000 tested, 2% active; AID 624111;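 active means duplicate-averaged calcium fluorescence ratio at least three times the standard deviation of buffer wells, a nonspecific response in parental cells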
HEK293 Ca counter = MrgX1 allosteric activator counter-screen hit in parental HEK293 cells; AID 624114; parental HEK293 calcium flux, Fluo-4 fluorescence ratio; hits give high values; 4,000 tested, 0.4% active; fluorescence ratio F(max-min)/F0 at 10 µM; shares compounds with MrgX1 antag;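 active means calcium fluorescence ratio, averaged over duplicates, at least 3 SD of the buffer-well ratio, meaning a nonspecific response in receptor-free cells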;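 further: untransfected parental HEK293 lacking MrgX1 used as counterscreen for MrgX1 allosteric activators; fluorescence change taken during the second addition on a kinetic imager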
HEK293 Ca cntr2 = counter-screen for MrgX1 activators: effect in parental HEK293 cells; Fluo-4 calcium fluorescence (FDSS); hits give high values; AID 624115; 4,000 tested, 8.7% active; shares compounds with MrgX1 antag; fluorescence ratio F(max-min)/F0 at 10 µM;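 active means calcium fluorescence ratio at least three times the spread of buffer wells, meaning a non-specific response in parental cells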
* = called active by the depositor; i = inactive; · = not tested or not shown. This is a sample that favours compounds with a hit; in the whole collection about 4.7% have one here.

SMILES	MrgX1 PAM	MrgX1 ag	RGS4 act	MrgX1 antag	KCC2 mod	RGS4 inh	MrgX1 ag reconf	HEK293 Ca flux	HEK293 Ca counter	HEK293 Ca cntr2
CCOc1ccccc1NC(=O)COC(=O)C1CC(=O)N(c2c(C)cccc2C)C1 (centres undefined)	i	28*	i	i	·	i	i	i	i	i
Cc1cc(Nc2ccc(Cl)cc2)nc(N)n1	i	35*	i	i	-0.48	i	207%*	i	i	i
O=C(NCc1cccc(CNC(=O)C(=O)NCC2CCCO2)c1)C(=O)NCC1CCCO1 (centres undefined)	i	i	i	i	0.065	i	·	·	·	·
CCCC(=O)Nc1sc2c(c1C#N)CCCC2	i	i	i	i	0.91	i	·	·	·	·
COC(=O)c1ccc(NC(=S)NNC(=O)CC(C)C)cc1	i	i	i	i	1.1	i	·	·	·	·
CCOc1cc(CNCCc2ccc(S(N)(=O)=O)cc2)ccc1OCc1ccccc1	i	i	i	i	-0.17	i	·	·	·	·
CC(OC(=O)c1nc(Cl)ccc1Cl)C(=O)c1ccccc1 (centres undefined)	i	i	i	i	·	i	·	·	·	·
OC(C#Cc1ccccn1)c1cccs1 (centres undefined)	i	44*	i	i	0.37	i	i	i	i	i
CC1(C)Cc2c(c(-c3ccco3)nc3sc4c(NCC5CCCO5)ncnc4c23)CO1 (centres undefined)	i	49*	i	i	-0.18	i	208%*	i	i	45*
Cc1oc2cc(O)ccc2c(=O)c1-c1nncn1-c1ccccc1	i	30*	i	i	-0.11	i	i	i	i	i
O=C(COC(=O)c1cc(-c2ccc(F)cc2)nc2ccccc12)NCC1CCCO1 (centres undefined)	i	i	i	i	-0.69	i	·	·	·	·
N#C/C(=C/c1ccc(OCc2ccc(C(=O)O)cc2)cc1)C(=O)Nc1ccccc1	i	i	i	i	·	i	·	·	·	·
Cc1ccccc1C(=O)NNC(=S)NC(=O)COc1ccccc1	i	120*	i	i	19*	i	640%*	i	i	125*
CCCCc1ccc(N=N/C(C(=O)Nc2cc(OC)c(NC(C)=O)cc2OC)=C(/C)O)cc1	i	i	i	i	-0.13	i	·	·	·	·
Oc1cccc(Nc2nc(O)c(/C=C3\C=Nc4ccccc43)s2)c1	i	39*	·	i	-0.16	·	416%*	i	i	76*
COc1ccc(-c2nn(-c3ccccc3)cc2/C=N/NC(=O)c2ccc3c(c2)OCO3)cc1	i	i	i	i	0.53	i	·	·	·	·
CCc1nc2c(c(=O)c3ccccc3n2C)c(=O)n1C1CCCCCC1	i	117*	i	i	-1.4	i	481%*	i	i	97*
O=C(NCCCN1CCCC1=O)c1ccc(NS(=O)(=O)c2cccc([N+](=O)[O-])c2)cc1	i	i	i	i	·	i	·	·	·	·
O=C(C#Cc1ccccc1)c1ccco1	i	44*	i	i	·	i	240%*	i	i	i
CCCCCC(=O)N/N=C(\C)c1ccccn1	i	86*	i	i	0.1	i	i	i	i	i
COc1ccc(N2CCN(S(=O)(=O)CC34CCC(CC3=O)C4(C)C)CC2)cc1 (centres undefined)	i	i	i	i	·	i	·	·	·	·
CCOc1ccc(OCCCC(=O)N(C)CC(=O)Nc2ccc(N3CCOCC3)cc2)cc1	i	i	i	i	·	i	·	·	·	·
CCOC(=O)CC(=O)CSc1nc2ccc(C)cc2cc1C#N	i	54*	·	i	-0.25	·	367%*	i	i	75*
O=C(O)C(Cc1c[nH]c2ccccc12)NS(=O)(=O)c1cccc(Cl)c1Cl (centres undefined)	i	i	i	i	·	i	·	·	·	·
Cc1ccc(-c2ccc(CCC(=O)O)n2Cc2ccco2)cc1	i	31*	i	i	·	i	129%*	i	i	i
SMILES	MrgX1 PAM	MrgX1 ag	RGS4 act	MrgX1 antag	KCC2 mod	RGS4 inh	MrgX1 ag reconf	HEK293 Ca flux	HEK293 Ca counter	HEK293 Ca cntr2
CCN1CCCc2cc(CN(CCN3CCOCC3)C(=S)Nc3cc(F)cc(F)c3)ccc21	i	i	i	i	-0.21	i	·	·	·	·
Oc1c(C=NCc2ccc(F)cc2)[nH]c2ccc(Br)c(Cl)c12	i	27*	i	i	·	5.7*	332%*	i	i	71*
Cn1c2ccccc2c(=O)c2c(=O)n(C3CCCCC3)c(-c3cccs3)nc21	i	110*	i	i	-3.2	i	596%*	i	i	98*
CCOCCn1c(SC(C)C(C)=O)nc2c1c(=O)[nH]c(=O)n2C (centres undefined)	i	53*	i	i	-0.26	i	i	i	i	i
CC(=Nc1cccc(O)c1)c1sc2ccccc2c1O	i	28*	i	i	·	i	144%*	i	i	i
CCN1c2ccccc2S(=O)(=O)c2ccccc21	i	i	i	i	·	i	·	·	·	·
Cc1nc(Nc2ccc(S(N)(=O)=O)cc2)sc1C(=O)Nc1ccccc1	i	32*	i	i	-0.54	i	227%*	i	i	i
COc1nc(N/N=C/c2ccc(-c3cccc([N+](=O)[O-])c3)o2)nc(N2CCOCC2)n1	·	·	i	·	-0.18	i	·	·	·	·
COc1ccc(CN2C(=NC(=O)C3CCCO3)SC3CS(=O)(=O)CC32)cc1OC (centres undefined)	i	i	i	i	·	i	·	·	·	·
O=C(Nc1nc2cc3c(cc2s1)OCCO3)c1ccc([N+](=O)[O-])o1	i	i	i	i	·	i	·	·	·	·
O=C(Nc1nnc(-c2cccs2)o1)c1cccc(C(F)(F)F)c1	i	75*	i	i	·	i	498%*	i	i	96*
O=C(Nc1ccccc1N1CCCCC1)c1ccc(-c2cc(Cl)ccc2Cl)o1	i	i	i	i	·	i	·	·	·	·
CCC(C(=O)NCCN1CCOCC1)n1nc(C)n2c(cc3sccc32)c1=O (centres undefined)	i	i	i	i	·	i	·	·	·	·
